A selection: hits, their analogues and other compounds. The true share with any hit is near 2.1%.
ZTA counter: counter-screen for EBNA-1 inhibitors: inhibitors of Epstein-Barr virus ZTA. P03206. ZTA-DNA binding, fluorescence polarization. inhibition, % at 11 µM. actives 0.15% (n = 320,000). AID 2234; in the data active = inhibition above about 33%
NS3 helicase inh: HCV NS3 helicase inhibition; inhibition, % at 10.9 µM; NS3 helicase DNA unwinding, Cy5 molecular beacon fluorescence; actives 0.56% (n = 290,000);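 active = inhibition above the mean of all tested compounds plus 3 SD, set per campaign, cut at about 35% in these data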;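 also: 0% = DMSO wells and 100% = thioflavine S control wells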
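System: NS3 helicase fragment of HCV / Schedule: 1 h at 25 °C / Control set: DMSO alone as 0% and 110 µM thioflavine S as 100% / Reagent: Cy5/quencher beacon DNA duplex and ATP to start / Technique: Cy5 fluorescence / Replication: singlicate / Evaluation: % inhibition of end-to-start signal ratio versus controls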
EBNA-1 inhibitor: blocks EBNA-1 binding to DNA. EBNA-1 DNA binding, fluorescence polarization. inhibition, % at 14.8 µM. actives 0.34% (n = 300,000); in the data active = inhibition above about 28%
MLLE-PAM2 inh: inhibitors of microRNA-mediated deadenylation, human PABP1 MLLE binding; P11940; GST-MLLE / FITC-PAM2 fluorescence polarization; inhibition, % at 20 µM; actives 0.36% (n = 360,000); AID 588489; in the data active = inhibition above about 35%, passing the limit was not always enough;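 also: plate controls were DMSO wells with GST-MLLE for no effect and wells lacking GST-MLLE protein for full effect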
eIF4H FP inh: inhibitors of RNA binding by human eIF4H | eIF4H fluorescence polarization binding assay | Q15056 | AID 2012 | actives 0.94% (n = 290,000) | inhibition, % at 35 µM;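 also: calls also rest on retests at 20 µM and on dose response follow-up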
PABP polyA inh: blocks human PABP binding to poly(A) RNA | P11940 | fluorescence polarization | inhibition, % at 35 µM | actives 1% (n = 290,000) | AID 2014;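 also: calls also rest on retests at 20 µM and on dose response follow-up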
* marks the source's active call; other numbers are inactive results; nt = no result given; + = active, no number. Unless noted, no rule for the calls is given here.

SMILES | ZTA counter | NS3 helicase inh | EBNA-1 inhibitor | MLLE-PAM2 inh | eIF4H FP inh | PABP polyA inh
O=C(OCC(=O)N1CCCC1)c1cc(=O)c2ccccc2o1 | nt | nt | nt | -4.4 | nt | nt
CCOC(=O)c1cnc(C(F)(F)F)nc1Oc1ccccc1 | -11.7 | 7.5 | -10.5 | -22.7 | 2.0 | 2.1
O=S(=O)(Cc1ccc(Cl)cc1)Oc1ccc(Cl)cc1 | nt | nt | nt | -15.0 | nt | nt
Cc1cc(C)c(Nc2cc(S(=O)(=O)O)c(N)c3c2C(=O)c2ccccc2C3=O)c(C)c1 | 51.6* | 23.6 | 50.5* | 15.4 | 92.3 | +
COC(=O)c1cc(NS(=O)(=O)c2ccc(Cl)c(N3C(=O)c4ccc(C(=O)O)cc4C3=O)c2)cc(C(=O)OC)c1 | 12.9 | 6.3 | 8.5 | 1.6 | -8.9 | 7.1
Cc1ccc(S(=O)(=O)NN=Cc2ccc(N3CCOCC3)cc2)cc1[N+](=O)[O-] | nt | nt | nt | 13.4 | nt | nt
Cc1ccc2ncccc2c1NC(=S)NC(=O)c1ccccc1 | -15.4 | 5.0 | -4.6 | 41.6* | 2.7 | 59.7
Cc1cccc(N2CCN(C(=O)c3ccc4nccnc4c3)CC2C)c1 (stereo not given) | nt | nt | nt | -2.2 | nt | nt
C=C(C)C(=O)Nc1cccc(C2=NOC3(C2)C[C@H](C(N)=O)N(C(=O)c2ccccc2)C3)c1 (stereo not given in full) | 6.3 | nt | -11.0 | -4.2 | 90.7* | 62.0*
O=C(/C=C/c1ccc2ccccc2n1)c1cc(Cl)ccc1O | -2.6 | 9.5 | -7.4 | -61.9 | 67.0 | 51.0*
CCOC(=O)CC(=O)CSc1nc(-c2ccccc2)cc(-c2ccccc2)c1C#N | -3.7 | 22.0 | 7.5 | 1.6 | 49.7 | -9.0
Cc1cc(NS(=O)(=O)c2ccc(NC(=S)NC(=O)c3cccc(S(=O)(=O)N(C)C)c3)cc2)no1 | 5.2 | -3.4 | 3.9 | 30.0 | -9.2 | 21.4
COc1cc(C(=S)N2CCOCC2)ccc1OS(=O)(=O)c1ccc(Cl)cc1 | 1.0 | -5.8 | 8.2 | 10.2 | -2.0 | -4.6
CC(C)NC(=O)CCCC(=O)NC(C)C | 7.1 | 0.6 | 18.4 | 2.7 | 2.2* | 64.0*
COCCCn1c(=NC(C)=O)c(C#N)cc2c(=O)n3cccc(C)c3nc21 | -2.4 | -2.5 | 1.8 | 3.1 | 106.8* | 55.3*
CC1CCCC(C)N1C(=O)COC(=O)CN1C(=O)c2ccccc2C1=O (stereo not given) | nt | nt | nt | -8.7 | nt | nt
CC(NC(=O)c1cccc(S(=O)(=O)N(C)C)c1)C1CC2CCC1C2 (stereo not given) | 1.1 | -4.1 | -1.6 | 10.8 | 3.3 | 2.0
CCCSc1ncnc2sc(C)c(C)c12 | 13.4 | 10.1 | 5.4 | 11.5 | -8.6 | 3.3
O=c1c2c([nH]c3ccccc13)C(=C1CCCC1)CC2 | 1.2 | 11.2 | 3.1 | 4.1 | 82.3* | 69.6*
CCC(/C=C1\Sc2ccc(OC)cc2N1CC)=C\c1sc2ccc(OC)cc2[n+]1CCCS(=O)(=O)[O-] | 104.3* | 7.8 | 56.4* | 10.4 | -6.3 | 3.9
CN(C)c1cc2c(cc1NC(=O)c1ccccc1Cl)n(C)c(=O)n2C | 5.7 | 11.3 | 12.4 | -3.8 | 4.0 | 2.1
C#Cc1ccc(C(=O)NCc2ccc(N3CCCC3=O)cc2)cc1 | -11.0 | -2.3 | -6.1 | 15.0 | 60.6 | +
O=c1c(-c2cc3ccccc3o2)[n+]([O-])c2ccccc2n1OCc1ccccn1 | -7.6 | 4.3 | -4.8 | 2.3 | 84.8 | 61.1*
Nc1nc(SCc2ccc(Cl)cc2Cl)nc2nc3c(cc12)CCCC3 | 1.2 | -4.7 | 28.8* | -39.3 | -11.7 | 3.5
COc1ccc(OC)c(/C=N/NC(=O)CCc2c(C)n[nH]c2C)c1 | 8.2 | -11.7 | 1.1 | 1.9 | -2.7 | 8.5
C/C=C\C(=O)Nc1cccc(C2=NOC3(C2)C[C@@H](C(N)=O)N(C(=O)C2(C)CC2)C3)c1 (stereo not given in full) | -15.2 | nt | -0.3 | 0.6 | 0.1 | 3.2

Screening data: PubChem BioAssay, several laboratories
